Results of several laboratories.
Each line is one published result; the experiments were not run side by side. pIC50: −log10 of the molar value. Values after ≈ are worked out from the molar mass of the structure shown.
Organism: Escherichia coli

Compound	assay	test system	measurement	result
Cc1cc(/C=C2\Sc3ccccc3N2CCCN2CCC(C)CC2)c2ccccc2[n+]1C.[I-]	microbial growth, broth dilution	ATCCBAA2469	MIC	1 µg/mL
O=C(O)c1cn(C2CC2)c2cc(N3CCNCC3)c(F)cc2c1=O	microbial killing	–	MBC	0.019 µg/mL (≈ 0.0573 µM)
CCC(CCCCCCCCCCc1cc(O)cc(O)c1)C(C)C (stereo not shown)	microbial growth	–	pIC50	4.46
COc1c(N2C[C@@H]3CCCN[C@@H]3C2)c(F)cc2c(=O)c(C(=O)O)cn(C3CC3)c12	microbial growth	–	MIC90	0.06 µg/mL (≈ 0.149 µM)
COC(=O)c1cc(-c2ccc(NC(=O)Nc3ccc(Cl)c(Cl)c3)cc2)on1	microbial growth, broth dilution	ATCC25922	MIC	> 64 µg/mL
Oc1cccc2cccnc12	microbial growth, broth dilution	ATCC25922	IC50	49.5 µg/mL
O=C(N/N=C/c1ccc([N+](=O)[O-])o1)c1ccc(O)cc1	microbial growth	–	MIC90	31.2 µg/mL (≈ 114 µM)
COC(=O)c1cc(-c2cccc(NC(=O)Nc3cc(Cl)ccc3Cl)c2)on1	microbial growth, broth dilution	ATCC25922	MIC	> 64 µg/mL
CC(C)C(C)CCCCCCCCCCCc1cc(O)cc(O)c1 (stereo not shown)	microbial growth	–	pIC50	4.30
O=C(Nc1cccc(-c2cc(C(=O)O)no2)c1)Nc1ccc(Cl)c(Cl)c1	microbial growth, broth dilution	ATCC25922	MIC	> 64 µg/mL
C[C@H]1NCc2cc(-c3ccc4c(=O)c(C(=O)O)cn(C5CC5)c4c3OC(F)F)ccc21	microbial growth, broth dilution	–	MIC90	0.25 µg/mL (≈ 0.586 µM)
CC(C)CCCCCCCCCCCCc1cc(O)cc(O)c1	microbial growth	–	pIC50	4.11
COC(=O)c1cc(-c2cccc(NC(=S)Nc3ccc(C)cc3)c2)on1	microbial growth, broth dilution	ATCC25922	MIC	> 64 µg/mL
